Laboratory results as given in ChEMBL document CHEMBL1275331, “Discovery of a novel 5-HT(3) antagonist/5-HT(1A) agonist 3-amino-5,6,7,8-tetrahydro-2-{4-[4-(quinolin-2-yl)piperazin-1-yl]butyl}quinazolin-4(3H)-one (TZB-30878) as an orally bioavailable agent for irritable bowel syndrome” (J Med Chem, 2010).

Experiments:
[1] = target: Muscarinic acetylcholine receptor M3 (Homo sapiens, UniProt P20309); experiment: Displacement of [3H]4-DAMP from human recombinant muscarinic M3 receptor
[2] = target: T1, 5-hydroxytryptamine receptor 3A (Cavia porcellus) (UniProt O70212); experiment: Inhibition of 5HT3 receptor-mediated contraction of guinea pig ileum at 1 umol/L after 20 mins relative to control; type: tissue-based
T1 sequence (whole entry): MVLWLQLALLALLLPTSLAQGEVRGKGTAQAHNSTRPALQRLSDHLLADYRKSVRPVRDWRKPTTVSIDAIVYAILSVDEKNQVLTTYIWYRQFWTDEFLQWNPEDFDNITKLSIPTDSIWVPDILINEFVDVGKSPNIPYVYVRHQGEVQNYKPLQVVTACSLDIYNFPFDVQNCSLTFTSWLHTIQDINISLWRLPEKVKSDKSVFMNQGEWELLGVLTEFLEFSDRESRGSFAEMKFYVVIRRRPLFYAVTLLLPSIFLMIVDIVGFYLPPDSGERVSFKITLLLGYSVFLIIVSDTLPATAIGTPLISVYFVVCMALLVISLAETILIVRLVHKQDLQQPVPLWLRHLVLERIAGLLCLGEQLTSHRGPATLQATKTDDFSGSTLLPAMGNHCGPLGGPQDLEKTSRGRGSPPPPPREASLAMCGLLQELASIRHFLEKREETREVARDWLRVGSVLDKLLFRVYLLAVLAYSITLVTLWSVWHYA
Summary of the method: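 Ileum strips in Tyrode solution at 37 °C, gassed 5% CO2/95% O2, isotonic contractions under 1 g load. After at least 3 stable contractions to 10 μM 2-methyl-5-HT, tissue exposed to compound or DMSO vehicle for 20 min, then 10 μM 2-methyl-5-HT re-added; contraction expressed as % inhibition of control.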

[3] = Drug level in Sprague-Dawley rat blood at 3 mg/kg, po after 2 hrs by HPLC analysis; type: ADME, organism-based; parameters: dose 3 mg/kg, route oral; conditions: whole blood, read-out: Drug uptake
Summary of the method: (§1)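 Total compound concentration was measured in brain and blood at 2, 4 and 8 h after a single oral 3 mg/kg dose. Brain/blood ratio was also derived. Values are mean ± SD of three rats.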

[4] = Drug level in Sprague-Dawley rat brain at 3 mg/kg, po after 2 hrs by HPLC analysis; type: ADME, organism-based; parameters: dose 3 mg/kg, route oral; conditions: read-out: Drug uptake; summary of the method: as §1
[5] = target: 5-hydroxytryptamine receptor 6 (Homo sapiens, UniProt P50406); experiment: Displacement of [3H]LSD from human recombinant 5HT6 receptor
5-hydroxytryptamine receptor 6, sequence (P50406 whole entry): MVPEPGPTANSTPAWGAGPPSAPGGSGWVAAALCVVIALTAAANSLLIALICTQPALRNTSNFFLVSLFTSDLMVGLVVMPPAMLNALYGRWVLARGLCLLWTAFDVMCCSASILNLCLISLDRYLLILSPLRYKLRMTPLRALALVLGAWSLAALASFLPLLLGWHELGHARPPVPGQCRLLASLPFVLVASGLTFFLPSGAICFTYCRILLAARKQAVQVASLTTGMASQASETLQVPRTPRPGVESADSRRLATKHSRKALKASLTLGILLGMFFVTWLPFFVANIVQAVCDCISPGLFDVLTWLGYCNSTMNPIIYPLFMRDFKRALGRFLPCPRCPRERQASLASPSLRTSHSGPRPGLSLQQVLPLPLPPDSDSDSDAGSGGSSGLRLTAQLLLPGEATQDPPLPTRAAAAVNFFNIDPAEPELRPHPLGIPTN

[6] = target: Muscarinic acetylcholine receptor M2 (Homo sapiens, UniProt P08172); experiment: Displacement of [3H]AF-DX384 from human recombinant muscarinic M2 receptor
Muscarinic acetylcholine receptor M2, sequence (P08172 whole entry): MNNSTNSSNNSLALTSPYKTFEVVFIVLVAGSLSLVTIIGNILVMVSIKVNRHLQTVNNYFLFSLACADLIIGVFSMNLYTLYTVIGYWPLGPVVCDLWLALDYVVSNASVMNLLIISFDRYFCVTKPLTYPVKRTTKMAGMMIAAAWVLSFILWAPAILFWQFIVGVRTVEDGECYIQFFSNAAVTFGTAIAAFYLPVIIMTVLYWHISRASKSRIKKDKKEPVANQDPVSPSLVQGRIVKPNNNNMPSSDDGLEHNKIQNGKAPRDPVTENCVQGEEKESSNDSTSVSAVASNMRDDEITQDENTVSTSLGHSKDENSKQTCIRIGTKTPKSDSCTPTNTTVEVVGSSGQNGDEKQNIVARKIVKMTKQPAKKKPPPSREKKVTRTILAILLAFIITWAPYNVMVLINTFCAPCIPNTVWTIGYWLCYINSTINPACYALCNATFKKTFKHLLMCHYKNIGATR

[7] = target: 5-hydroxytryptamine receptor 2A (Rattus norvegicus, UniProt P14842); experiment: Inhibition of rat 5HT2 receptor
5-hydroxytryptamine receptor 2A, sequence (P14842 whole entry): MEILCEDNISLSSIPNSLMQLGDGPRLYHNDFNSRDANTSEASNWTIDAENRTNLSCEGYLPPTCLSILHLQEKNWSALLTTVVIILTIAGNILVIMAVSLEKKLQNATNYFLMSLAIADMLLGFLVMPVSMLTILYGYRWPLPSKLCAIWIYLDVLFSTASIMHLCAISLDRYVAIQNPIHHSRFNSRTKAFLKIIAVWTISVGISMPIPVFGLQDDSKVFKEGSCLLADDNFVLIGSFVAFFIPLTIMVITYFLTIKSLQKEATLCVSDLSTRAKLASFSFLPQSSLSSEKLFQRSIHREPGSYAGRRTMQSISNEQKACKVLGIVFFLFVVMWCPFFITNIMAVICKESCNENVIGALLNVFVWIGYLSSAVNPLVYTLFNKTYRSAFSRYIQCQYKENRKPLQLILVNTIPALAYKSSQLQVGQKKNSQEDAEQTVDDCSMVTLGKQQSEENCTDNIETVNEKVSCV

[8] = target: 5-hydroxytryptamine receptor 4 (Cavia porcellus, UniProt O70528); experiment: Inhibition of guinea pig 5HT4 receptor
5-hydroxytryptamine receptor 4, sequence (O70528 whole entry): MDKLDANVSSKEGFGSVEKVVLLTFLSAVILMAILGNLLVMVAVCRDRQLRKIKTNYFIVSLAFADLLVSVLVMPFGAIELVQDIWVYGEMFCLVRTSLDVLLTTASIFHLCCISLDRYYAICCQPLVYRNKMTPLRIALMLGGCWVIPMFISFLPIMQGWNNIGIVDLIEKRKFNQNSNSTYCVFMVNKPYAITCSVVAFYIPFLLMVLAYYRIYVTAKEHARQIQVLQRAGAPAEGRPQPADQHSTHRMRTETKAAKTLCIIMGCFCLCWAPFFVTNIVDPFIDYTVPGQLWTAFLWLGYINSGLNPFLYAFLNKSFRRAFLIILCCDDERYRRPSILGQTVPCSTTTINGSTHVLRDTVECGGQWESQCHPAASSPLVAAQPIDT

D(1A) dopamine receptor = D(1A) dopamine receptor (Homo sapiens, UniProt P21728); experiment: Displacement of [3H]SCH23390 from human recombinant dopamine D1 receptor
D(1A) dopamine receptor, sequence (P21728 whole entry): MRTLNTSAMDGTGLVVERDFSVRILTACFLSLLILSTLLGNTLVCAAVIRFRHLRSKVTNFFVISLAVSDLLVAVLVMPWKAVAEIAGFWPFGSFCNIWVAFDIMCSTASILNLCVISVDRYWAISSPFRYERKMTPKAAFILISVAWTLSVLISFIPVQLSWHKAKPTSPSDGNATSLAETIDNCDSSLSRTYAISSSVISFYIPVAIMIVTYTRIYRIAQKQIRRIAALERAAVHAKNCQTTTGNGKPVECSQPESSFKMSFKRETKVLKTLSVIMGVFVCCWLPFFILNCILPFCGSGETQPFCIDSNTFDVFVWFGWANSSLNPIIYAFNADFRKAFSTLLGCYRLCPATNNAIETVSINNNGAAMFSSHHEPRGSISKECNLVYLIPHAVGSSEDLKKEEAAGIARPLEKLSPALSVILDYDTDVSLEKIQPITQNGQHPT

[9] = target: T2, 5-hydroxytryptamine receptor 3A (Homo sapiens, UniProt P46098); experiment: Displacement of [3H]BRL-43694 from human 5HT3 receptor expressed in HEK293 cells by liquid scintillation counting; type: cell-based
T2 sequence (P46098 whole entry): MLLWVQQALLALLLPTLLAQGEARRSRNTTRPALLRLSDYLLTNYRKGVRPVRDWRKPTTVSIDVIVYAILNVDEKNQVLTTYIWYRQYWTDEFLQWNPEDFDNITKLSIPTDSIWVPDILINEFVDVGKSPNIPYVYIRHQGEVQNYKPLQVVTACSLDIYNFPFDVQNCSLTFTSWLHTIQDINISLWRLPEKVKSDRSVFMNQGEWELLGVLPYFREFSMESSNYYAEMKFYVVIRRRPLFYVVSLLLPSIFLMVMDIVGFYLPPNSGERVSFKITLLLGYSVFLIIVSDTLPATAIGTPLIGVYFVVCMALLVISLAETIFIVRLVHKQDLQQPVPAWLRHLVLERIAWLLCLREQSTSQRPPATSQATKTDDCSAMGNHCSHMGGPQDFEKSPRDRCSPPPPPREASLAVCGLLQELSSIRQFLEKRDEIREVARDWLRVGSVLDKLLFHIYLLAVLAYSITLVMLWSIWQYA
Summary of the method: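 HEK-293 membranes expressing human 5-HT3 were incubated with 0.5 nmol/L [3H]BRL-43694 (final) for 60 min at 25 °C. Buffer: 50 mM Tris-HCl, 5 mM MgCl2, 1 mM EDTA, pH 7.5. Compound came from 270 μmol/L DMSO stock, diluted in buffer. Filtration was through GF/B presoaked in 0.5% polyethyleneimine, with two cold Tris washes. Run in duplicate or triplicate; percent inhibition calculated.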

[10] = target: Neuropeptide Y receptor type 1 (Homo sapiens, UniProt P25929); experiment: Displacement of [125I]peptide YY from NPY1 receptor in human SK-N-MC cells; type: cell-based
Neuropeptide Y receptor type 1, sequence (P25929 whole entry): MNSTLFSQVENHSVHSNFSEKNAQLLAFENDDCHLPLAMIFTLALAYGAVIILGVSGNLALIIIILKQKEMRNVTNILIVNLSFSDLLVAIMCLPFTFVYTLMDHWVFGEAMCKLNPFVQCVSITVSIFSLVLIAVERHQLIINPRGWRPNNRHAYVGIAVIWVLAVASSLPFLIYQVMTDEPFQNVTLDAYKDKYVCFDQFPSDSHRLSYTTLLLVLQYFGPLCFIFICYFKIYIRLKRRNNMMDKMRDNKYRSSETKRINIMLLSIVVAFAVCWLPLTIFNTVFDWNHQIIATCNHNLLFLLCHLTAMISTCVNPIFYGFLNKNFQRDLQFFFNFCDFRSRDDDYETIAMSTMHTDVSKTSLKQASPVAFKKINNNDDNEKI

[11] = target: Kappa-type opioid receptor (Cavia porcellus, UniProt P41144); experiment: Displacement of [3H]U69593 from guinea pig cerebellum kappa opioid receptor; type: tissue-based
Kappa-type opioid receptor, sequence (P41144 whole entry): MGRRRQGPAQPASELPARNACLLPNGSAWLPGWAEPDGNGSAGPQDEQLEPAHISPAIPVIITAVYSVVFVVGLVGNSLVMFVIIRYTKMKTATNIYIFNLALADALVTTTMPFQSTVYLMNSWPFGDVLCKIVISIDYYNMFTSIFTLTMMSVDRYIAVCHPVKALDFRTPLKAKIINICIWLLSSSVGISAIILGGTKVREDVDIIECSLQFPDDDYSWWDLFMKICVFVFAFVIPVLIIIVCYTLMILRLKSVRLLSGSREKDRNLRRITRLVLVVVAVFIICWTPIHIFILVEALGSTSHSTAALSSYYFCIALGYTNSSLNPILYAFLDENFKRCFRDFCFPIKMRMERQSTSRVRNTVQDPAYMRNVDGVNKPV

Adenosine receptor A3 = Adenosine receptor A3 (Homo sapiens, UniProt P0DMS8); experiment: Displacement of [125I]AB-MECA from human recombinant adenosine A3 receptor
Adenosine receptor A3, sequence (P0DMS8 whole entry): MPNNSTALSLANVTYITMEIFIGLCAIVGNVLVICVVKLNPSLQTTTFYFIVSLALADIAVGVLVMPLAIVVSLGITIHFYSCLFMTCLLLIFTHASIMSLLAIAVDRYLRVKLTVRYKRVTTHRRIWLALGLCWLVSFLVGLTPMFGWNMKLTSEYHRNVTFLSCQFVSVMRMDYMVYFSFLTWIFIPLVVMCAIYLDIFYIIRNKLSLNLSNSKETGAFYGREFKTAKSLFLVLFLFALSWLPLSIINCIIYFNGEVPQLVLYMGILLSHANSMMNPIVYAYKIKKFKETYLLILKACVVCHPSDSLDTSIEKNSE

[12] = Drug level in Sprague-Dawley rat blood at 3 mg/kg, po after 4 hrs by HPLC analysis; type: ADME, organism-based; parameters: dose 3 mg/kg, route oral; conditions: whole blood, read-out: Drug uptake; summary of the method: as §1
D(2) dopamine receptor = D(2) dopamine receptor (Homo sapiens, UniProt P14416); experiment: Inhibition of human dopamine D2 receptor
D(2) dopamine receptor, sequence (P14416 whole entry): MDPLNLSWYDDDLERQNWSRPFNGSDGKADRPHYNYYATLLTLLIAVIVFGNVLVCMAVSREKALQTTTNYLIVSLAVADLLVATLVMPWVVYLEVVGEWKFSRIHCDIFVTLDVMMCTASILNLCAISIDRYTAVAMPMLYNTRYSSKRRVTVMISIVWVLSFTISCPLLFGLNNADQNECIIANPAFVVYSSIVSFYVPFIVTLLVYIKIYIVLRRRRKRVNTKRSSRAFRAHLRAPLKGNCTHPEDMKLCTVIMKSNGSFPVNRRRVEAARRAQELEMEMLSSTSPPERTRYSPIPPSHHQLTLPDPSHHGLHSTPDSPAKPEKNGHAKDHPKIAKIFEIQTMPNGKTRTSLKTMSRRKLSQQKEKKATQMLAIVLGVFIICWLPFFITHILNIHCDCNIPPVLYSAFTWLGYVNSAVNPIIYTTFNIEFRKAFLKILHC

[13] = target: Sodium-dependent noradrenaline transporter (Homo sapiens, UniProt P23975); experiment: Displacement of [3H]nisoxetine from human recombinant NET
Sodium-dependent noradrenaline transporter, sequence (P23975 whole entry): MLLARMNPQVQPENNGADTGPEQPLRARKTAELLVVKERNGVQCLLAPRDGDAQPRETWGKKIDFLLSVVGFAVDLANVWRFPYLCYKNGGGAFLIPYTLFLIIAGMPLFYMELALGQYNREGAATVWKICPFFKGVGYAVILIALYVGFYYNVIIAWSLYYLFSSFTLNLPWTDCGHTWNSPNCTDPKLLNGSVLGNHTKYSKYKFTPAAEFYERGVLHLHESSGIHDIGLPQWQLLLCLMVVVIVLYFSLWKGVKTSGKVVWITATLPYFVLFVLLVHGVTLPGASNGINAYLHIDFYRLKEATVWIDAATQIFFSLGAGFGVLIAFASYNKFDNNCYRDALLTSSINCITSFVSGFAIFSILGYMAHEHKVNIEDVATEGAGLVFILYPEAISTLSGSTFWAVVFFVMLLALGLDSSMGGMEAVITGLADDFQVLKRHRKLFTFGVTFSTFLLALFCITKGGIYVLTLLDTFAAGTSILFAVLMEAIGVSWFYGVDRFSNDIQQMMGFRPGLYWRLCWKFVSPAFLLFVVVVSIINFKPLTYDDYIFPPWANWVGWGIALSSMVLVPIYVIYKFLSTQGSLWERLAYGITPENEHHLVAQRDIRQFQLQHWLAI

Muscarinic acetylcholine receptor M3, sequence (P20309 whole entry): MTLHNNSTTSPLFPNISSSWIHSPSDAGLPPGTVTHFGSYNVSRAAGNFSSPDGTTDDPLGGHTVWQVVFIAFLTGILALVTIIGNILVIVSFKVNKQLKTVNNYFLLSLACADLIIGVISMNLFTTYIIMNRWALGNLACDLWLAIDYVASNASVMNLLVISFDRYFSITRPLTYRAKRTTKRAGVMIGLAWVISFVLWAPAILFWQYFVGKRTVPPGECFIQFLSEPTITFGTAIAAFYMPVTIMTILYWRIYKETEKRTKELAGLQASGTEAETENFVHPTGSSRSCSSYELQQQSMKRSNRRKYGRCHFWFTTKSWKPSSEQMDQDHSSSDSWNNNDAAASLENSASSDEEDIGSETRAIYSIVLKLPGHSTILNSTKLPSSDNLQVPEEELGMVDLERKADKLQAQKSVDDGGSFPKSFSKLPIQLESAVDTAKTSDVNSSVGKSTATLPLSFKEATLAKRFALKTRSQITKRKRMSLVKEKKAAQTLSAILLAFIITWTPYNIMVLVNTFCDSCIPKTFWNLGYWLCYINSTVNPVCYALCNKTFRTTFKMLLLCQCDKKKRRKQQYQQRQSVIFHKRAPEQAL

Nn1c(CCCCN2CCN(c3ccc4ccccc4n3)CC2)nc2c(c1=O)CCCC2
IC50 [1]: > 1000 nM | inhibition [2]: 96.8% | concentration at 2 h [3]: 66.5 nM | concentration at 2 h [4]: 160 nM | IC50 [5]: > 1000 nM | IC50 [6]: > 1000 nM | IC50 [7]: 100 nM | IC50 [8]: > 1000 nM | IC50 (D(1A) dopamine receptor): > 1000 nM | IC50 [9]: 8.9 nM | IC50 [10]: > 1000 nM | IC50 [11]: > 1000 nM | IC50 (Adenosine receptor A3): > 1000 nM | concentration at 4 h [12]: 16.8 nM | IC50 (D(2) dopamine receptor): > 100 nM | IC50 [13]: > 1000 nM
